This is a sample that favours compounds with a hit; in the whole collection about 1.5% have one here.
VLA-4 inh: inhibition in human VLA-4 binding assay, primary screen, VLA-4 allosteric modulator project, MLPCN library, flow cytometry, VLA-4 expressing cells; Integrin alpha-4 (Homo sapiens), P13612; AID 2557, 2010; actives 0.2% (n = 330,000); inhibition, % (about 7 µM as worked out from the volumes in the protocol); ligand binding flow cytometry; in the data active means inhibition above about 50%
Myeloid diff 2: induction of myeloid progenitor differentiation, primary screen, cell-based, flow cytometry, MLPCN library | ER-HoxA9 myeloid progenitors, lysozyme-GFP differentiation | calls only at 10 µM | actives 1% (n = 360,000);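 active means normalized GFP-positive differentiation at or above the plate's own cutoff, the solvent-only control mean plus 3 SD; inconclusive means no clear call, values can overlap the other calls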;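 further: cells exposed to compound for four days before flow analysis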
Platelet DG rel: inhibitors of platelet dense granule secretion, primary screen, cell-based, MLPCN, human platelets. human platelet-rich plasma, SFLLRN dense granule ATP release, luminescence. inhibition, %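 (compounds screened at 7.5 µM in platelet-rich plasma)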. actives 0.22% (n = 300,000);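 active means mean replicate score, as percent of positive control, at or above 50; inconclusive means mean below 50 but at least one replicate at or above 50; inactive means mean and every replicate below 50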
SENP1 inh: human SENP1 catalytic domain inhibitors, primary screen, biochemical, FRET, uHTS; recombinant SENP1 catalytic domain, CyPet-SUMO1-YPet FRET cleavage; inhibition, % at 10 µM; actives 0.21% (n = 360,000);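 active means inhibition at least 30% at 10 µM, raw YFP signal under a set limit, fluorescence ratio 0.5 to 1.5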
Target sequence (Q9P0U3 419-644 limits assumed): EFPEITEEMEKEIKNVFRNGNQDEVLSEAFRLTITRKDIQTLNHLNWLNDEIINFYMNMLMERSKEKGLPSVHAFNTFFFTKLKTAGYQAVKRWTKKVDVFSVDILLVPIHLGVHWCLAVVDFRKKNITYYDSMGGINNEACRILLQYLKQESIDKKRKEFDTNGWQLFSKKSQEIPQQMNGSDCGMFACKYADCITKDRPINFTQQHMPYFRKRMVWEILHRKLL
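Controls: no-enzyme wells low, DMSO-plus-enzyme wells high control. Test system: human recombinant His6-tagged SENP1 catalytic domain enzyme. Reagent: SFCypet-SUMO1-SFYpet FRET protein substrate, 25 nM final. Doses: one dose per compound, 10 µM, 0.5% DMSO. Detection: FRET, CFP and YFP emission. Timing: 50 min reaction at room temperature.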
Hits are given with their value; 0 = inactive; ? = inconclusive; - = no result given; + = active, no number.

SMILES | VLA-4 inh | Myeloid diff 2 | Platelet DG rel | SENP1 inh
Cc1ccc(Cc2c(-c3ccc(F)cc3)nc3c(C)cc(Br)cn23)cc1 | - | 0 | - | 40
O=C(NCc1ccccn1)Nc1ccccc1F | 0 | 0 | 0 | 0
CCOc1ccc(CCNC(=O)COC(=O)Cn2cnc3ccccc3c2=O)cc1OCC | 0 | + | 0 | 0
Cc1cccn2c(=O)c3cc(C(=O)NCCN4CCOCC4)n(C)c3nc12 | 0 | + | 0 | 0
Cc1ncc(CSc2nc3ccccc3[nH]2)c(N)n1 | 0 | 0 | 0 | 0
COc1cccc(CN2CCNC(=O)C2CC(=O)NCCc2ccccn2)c1 (stereo not given) | 0 | 0 | 0 | 0
COc1ccc(N2CCN(CC(=O)Nc3ccccc3C(=O)NC(C)c3ccccc3)CC2)cc1 (stereo not given) | - | + | - | 0
Cc1nn(C)c(NC(=O)c2ccc(Cl)cc2Cl)c1Br | 0 | + | 0 | 0
Cc1ccc(S(=O)(=O)NCCNC(=O)c2ccc(C)nc2)cc1 | 0 | 0 | 0 | 0
O=C(Cn1c(=O)sc2ccccc21)NCc1ccccn1 | 0 | + | 0 | 0
CN(c1ccc(F)cc1)S(=O)(=O)c1ccc(Cl)c(C(=O)NCc2ccco2)c1 | 0 | + | - | 0
COc1cccc(OCCNC(=O)c2cc([N+](=O)[O-])cc([N+](=O)[O-])c2)c1 | 0 | + | 0 | 0
CCN(CC(=O)Nc1ccccc1C(F)(F)F)C(=O)c1ccc(-n2nc(C)c(CCC(=O)OC)c2C)cc1 | - | 0 | - | 0
CCOc1ccc(C(=O)NNC(=O)C2CC(=O)N(c3ccc(C)cc3)C2)cc1 (stereo not given) | 0 | 0 | 0 | 0
Cc1ccc(C(=O)NCCc2ccc(S(N)(=O)=O)cc2)cc1[N+](=O)[O-] | 0 | 0 | 0 | 0
O=C(O)c1ccc(S(=O)(=O)N2CCCc3ccccc32)cc1 | 0 | 0 | 0 | 0
O=C(Cn1ncc2c3ccccc3n(Cc3cccc(Cl)c3)c2c1=O)NCc1ccccn1 | 0 | 0 | 0 | 0
COc1ccc([C@H]2/C=C\CN(C(=O)c3ccccc3)[C@@H](C)C(=O)N2Cc2ccc(F)cc2)cc1 | 0 | 0 | 0 | 0
COc1ccc2c(c1OC)C(=O)N1C2SC[C@H]1C(=O)NC1CCCC1 (stereo not given in full) | 0 | 0 | 0 | 0
Cc1cccc(NC(=O)c2ccc(NCC3CCCO3)c([N+](=O)[O-])c2)n1 (stereo not given) | 0 | 0 | 0 | 0
COc1ccc(F)cc1S(=O)(=O)N1CCc2ccccc2C1 | - | 0 | - | 0
O=C(CN(Cc1ccccc1)C(=O)CCC(=O)Nc1nccs1)NCc1ccccc1 | 0 | 0 | 0 | 0
COc1ccc(Nc2ccccc2N)cc1 | 0 | + | 0 | 34
CCN(CC)C(=O)CSc1nnc2nnc3cc(OC)ccc3n12 | 0 | + | 0 | 0
Cc1nn(CC(=O)NCCCN2CCCC2)c(=O)c2nn(-c3ccccc3)c(C)c12 | 0 | 0 | 0 | 0
SMILES | VLA-4 inh | Myeloid diff 2 | Platelet DG rel | SENP1 inh
CC(=O)c1ccc(C(=O)N2CCCC(CCC(=O)N(C)CCc3ccccn3)C2)s1 (stereo not given) | 0 | + | 0 | 0
CCC(C)NC(=O)C1CCC(=O)N(c2ccc3c(c2)OCO3)C1c1ccc(OC)cc1 (stereo not given) | 0 | 0 | 0 | 0
CCC(=O)OCc1c(C(F)(F)F)nn(C)c1Sc1ccc(Cl)cc1 | 0 | 0 | 0 | 0
O=C(/C=C/Nc1ccccc1Br)c1ccccn1 | 0 | 0 | 54 | 0
COc1ccc(NC(=O)CSCC(=O)NCc2cccc(C(F)(F)F)c2)cc1 | 0 | 0 | - | 0
CCCCCCN1C=C/C(=C\C=C(C#N)C#N)c2ccccc21 | 0 | + | 0 | 0
O=C(CN1C(=O)c2ccccc2C1=O)NCc1ccccn1 | 0 | 0 | 0 | 0
Cc1c(Cl)cccc1NC(=O)NN1CCN(C)CC1 | 0 | + | 0 | 0
O=C(COc1ccccc1)Nc1cc(S(=O)(=O)N2CCOCC2)ccc1N1CCCC1 | 0 | 0 | - | 0
COc1ccccc1N1CCN(c2ccc(-c3ccccc3)nn2)CC1 | 0 | ? | 54 | 0
CN(C)c1ccc(Nc2nc(N)c3ccccc3n2)cc1 | 0 | ? | 80.3 | 0
CCCS(=O)(=O)c1nc(S(=O)(=O)c2ccc(C)cc2)c(NCCCN2CCCC2=O)s1 | 0 | 0 | 0 | 0
COc1cc(/C=N/NC(=O)COc2ccc(-n3cnnn3)cc2)ccc1OCC(N)=O | 0 | 0 | 0 | 0
Clc1ccc(/C=C/c2nc3ccccc3[nH]2)c(Cl)c1 | 0 | 0 | 60 | 0
COc1cccc(CNC(=O)Cn2ccc3cc(S(=O)(=O)N4CCC(C)CC4)ccc32)c1 | 0 | 0 | 0 | 0
O=[N+]([O-])c1ccc(Cl)c(/C=N/n2c(-c3ccncc3)n[nH]c2=S)c1 | 0 | + | 0 | 0
COc1ccc(-c2nnc(SCC(=O)NC3CCCCC3)n2N)cc1 | - | 0 | - | 0
CCC(C(=O)NCC1CCCO1)N(Cc1ccccc1)C(=O)CNS(=O)(=O)c1ccccc1 (stereo not given) | 0 | 0 | 0 | 0
O=C(NC1CCCCC1)C(c1ccccc1)n1c(=O)c(-c2cc3ccccc3[nH]2)nc2ccccc21 (stereo not given) | - | 0 | - | 0
COc1cccc(CN(C)C[C@@H]2OCc3ccccc3-c3c(n(C)c4ccccc34)C(=O)N([C@@H](C)CO)C[C@H]2C)c1 | - | + | - | 0
CC(=O)N(c1ccccc1)c1ccc([N+](=O)[O-])cc1[N+](=O)[O-] | 0 | + | 0 | 0
CC[n+]1ccccc1/C=C/c1ccc(N(C)C)cc1 | - | ? | 0 | 87
O=[N+]([O-])c1ccc(O)c(/C=N\N=C2c3ccccc3-c3ccccc32)c1 | 0 | 0 | 0 | 58
OC(c1cc(F)cc(Cl)c1)c1ncc(-c2cccc(C(F)(F)F)c2)[nH]1 (stereo not given) | - | 0 | - | 0
Nc1nc(Nc2ccc(Cl)cc2)nc2ccccc12 | 0 | 0 | 72.5 | 0
SMILES | VLA-4 inh | Myeloid diff 2 | Platelet DG rel | SENP1 inh
O=C(Cn1c(=O)cnc2ccccc21)Nc1cc(Cl)ccc1N1CCOCC1 | 0 | + | - | 0
CCOc1ccc2nc(NC(=O)c3ccc(OCC4CCCO4)cc3)sc2c1 (stereo not given) | 0 | + | 0 | 0
O=C(O)CSCC(=O)Nc1ccccc1SCCS(=O)(=O)c1ccc(Cl)cc1 | 0 | + | 0 | 0
COc1cccc(CNC(=O)c2cc(S(=O)(=O)N3CCCC3)cn2C)c1 | 0 | 0 | 57 | 0
CN=C1NC(C)(C)C2CCC(C)(CC2)S1 | - | + | - | 0
CC1=NN(C(N)=S)C(=O)C1N=Nc1ccccc1C(=O)O (stereo not given) | 0 | 0 | 0 | 0
CN=c1scc(-c2ccccc2F)n1/N=C/c1ccc(O)c(O)c1O | - | 0 | 77 | 0
CCCCn1c(NC(=O)CC)c(C#N)c2nc3ccccc3nc21 | 0 | 0 | 0 | 0
Cc1ccc(/C(O)=C/c2nc3cc(C)ccc3oc2=O)cc1 | 0 | 0 | 0 | 0
O=C(/C=C/c1ccco1)N1CCc2ccccc21 | 0 | 0 | 0 | 0
CC(Cc1ccccc1)C(=O)N[C@@H](CO)Cc1ccccc1 (stereo not given in full) | 0 | + | 0 | 0
Cc1ccc(Cn2cc(/C=N/Nc3ccc([N+](=O)[O-])cn3)c3ccccc32)cc1 | 0 | + | 0 | 0
COc1cccc(OCCNC(=O)c2cccc(OC)c2)c1 | 0 | 0 | 53 | 0
CCC1CCCCN1Cc1ccc(OC)c(OC)c1 (stereo not given) | 0 | 0 | 0 | 0
